Columns and labels:
[1] = Antiproliferative activity against mouse RN2 cells transduced with BRD9-BET assessed as inhibition of cell growth for 7 days by cell titre glo assay (reference value: 1709 nM); conditions: RN2, 168 h
[2] = Antiproliferative activity against mouse RN2 cells transduced with BRD9 assessed as inhibition of cell growth for 7 days by cell titre glo assay (reference value: 1709 nM); conditions: RN2, 168 h
[3] = Antiproliferative activity against mouse RN2 cells transduced with wild type EZH2 assessed as inhibition of cell growth for 7 days by cell titre glo assay (reference value: 5.1 uM); conditions: RN2, 168 h
[4] = Antiproliferative activity against mouse RN2 cells transduced with EZH2 harboring SET domain of EZH1 assessed as inhibition of cell growth for 7 days by cell titre glo assay (reference value: 5.1 uM); conditions: RN2, 168 h
[5] = Antiproliferative activity against mouse RN2 cells transduced with BRD9-BET assessed as inhibition of cell growth for 7 days by cell titre glo assay (reference value: 323 nM); conditions: RN2, 168 h
[6] = Antiproliferative activity against mouse RN2 cells transduced with BRD9 assessed as inhibition of cell growth for 7 days by cell titre glo assay (reference value: 323 nM); conditions: RN2, 168 h
HL-60 = experiment: Antiproliferative activity against human HL-60 cells assessed as inhibition of cell growth for 7 days by cell titre glo assay; assay type: functional; conditions: HL-60, 168 h, time 7 day
In short: (§1)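 Human cancer cell lines in RPMI-1640 (leukemia) or DMEM (solid) with 10 % FBS, grown 7 days with rising inhibitor concentrations. Proliferation read by CellTiter-Glo, normalized to DMSO control.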

[7] = Antiproliferative activity against mouse RN2 cells transduced with BRD9 assessed as inhibition of cell growth for 7 days by cell titre glo assay (reference value: 0.757 uM); conditions: RN2, 168 h
[8] = Antiproliferative activity against mouse RN2 cells transduced with BRD9-BET assessed as inhibition of cell growth for 7 days by cell titre glo assay (reference value: 0.757 uM); conditions: RN2, 168 h
Jurkat = experiment: Antiproliferative activity against human Jurkat cells assessed as inhibition of cell growth for 7 days by cell titre glo assay; assay type: functional; conditions: 168 h, time 7 day
In short: as §1

[9] = molecular target: T1, ATPase family AAA domain-containing protein 2B (Homo sapiens, UniProt Q9ULI0); experiment: Binding affinity to KIAA1240 (unknown origin) assessed as dissociation constant by bromoKdselect analysis
T1 sequence (Q9ULI0 whole entry): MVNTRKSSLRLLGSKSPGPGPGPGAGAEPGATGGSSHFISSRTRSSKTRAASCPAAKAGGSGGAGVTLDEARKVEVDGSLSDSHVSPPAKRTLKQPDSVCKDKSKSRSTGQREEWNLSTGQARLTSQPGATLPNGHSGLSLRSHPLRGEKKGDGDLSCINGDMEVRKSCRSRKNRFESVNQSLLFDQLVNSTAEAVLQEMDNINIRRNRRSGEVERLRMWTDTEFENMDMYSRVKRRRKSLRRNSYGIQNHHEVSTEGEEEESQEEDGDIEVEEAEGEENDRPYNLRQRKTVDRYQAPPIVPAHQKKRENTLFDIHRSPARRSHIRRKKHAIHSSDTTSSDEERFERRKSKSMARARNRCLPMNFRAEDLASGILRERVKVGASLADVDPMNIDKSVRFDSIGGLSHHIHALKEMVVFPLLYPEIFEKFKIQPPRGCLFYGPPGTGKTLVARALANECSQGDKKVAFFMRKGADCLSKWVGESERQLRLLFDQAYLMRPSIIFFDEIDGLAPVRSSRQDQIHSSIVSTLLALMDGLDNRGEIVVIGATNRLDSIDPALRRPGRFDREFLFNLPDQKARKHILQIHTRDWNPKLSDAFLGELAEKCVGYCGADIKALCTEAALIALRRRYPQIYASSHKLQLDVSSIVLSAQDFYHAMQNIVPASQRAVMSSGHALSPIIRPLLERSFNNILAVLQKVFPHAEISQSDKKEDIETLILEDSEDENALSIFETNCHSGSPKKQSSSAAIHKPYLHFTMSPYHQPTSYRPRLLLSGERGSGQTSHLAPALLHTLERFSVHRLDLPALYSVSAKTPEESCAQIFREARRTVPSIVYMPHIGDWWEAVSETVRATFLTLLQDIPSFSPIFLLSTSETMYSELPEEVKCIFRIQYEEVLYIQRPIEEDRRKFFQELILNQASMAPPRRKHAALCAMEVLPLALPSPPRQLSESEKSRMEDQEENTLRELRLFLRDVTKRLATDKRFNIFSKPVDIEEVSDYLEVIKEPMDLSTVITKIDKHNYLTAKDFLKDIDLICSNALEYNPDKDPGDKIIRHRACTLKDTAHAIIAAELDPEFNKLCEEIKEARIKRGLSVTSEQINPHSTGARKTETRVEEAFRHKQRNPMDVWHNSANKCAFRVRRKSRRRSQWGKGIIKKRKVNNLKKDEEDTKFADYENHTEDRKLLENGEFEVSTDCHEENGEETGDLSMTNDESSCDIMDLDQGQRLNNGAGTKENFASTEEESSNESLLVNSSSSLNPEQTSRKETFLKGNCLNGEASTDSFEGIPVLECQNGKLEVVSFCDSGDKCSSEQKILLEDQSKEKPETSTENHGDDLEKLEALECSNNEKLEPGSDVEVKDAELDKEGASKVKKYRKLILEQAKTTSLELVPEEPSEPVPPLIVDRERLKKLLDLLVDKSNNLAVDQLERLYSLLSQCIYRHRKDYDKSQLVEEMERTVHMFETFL

[10] = Antiproliferative activity against mouse RN2 cells transduced with BRD9-BET assessed as inhibition of cell growth for 7 days by cell titre glo assay (reference value: 610 nM); conditions: RN2, 168 h
[11] = Antiproliferative activity against mouse RN2 cells assessed as inhibition of cell growth for 7 days by cell titre glo assay; conditions: RN2, 168 h
[12] = Antiproliferative activity against mouse RN2 cells transduced with BRD9-BET assessed as inhibition of cell growth for 7 days by cell titre glo assay (reference value: 6.144 uM); conditions: RN2, 168 h
[13] = Antiproliferative activity against mouse RN2 cells transduced with BRD9 assessed as inhibition of cell growth for 7 days by cell titre glo assay (reference value: 6.144 uM); conditions: RN2, 168 h

## COc1cc(-c2cc(C)c(=O)n(C)c2C)cc(OC)c1CN(C)C
[1]
  GI50: > 10 µM
[2]
  GI50: 1.03 µM

## CC[C@H](C)n1cc(C)c2c(C(=O)NCc3c(C)cc(C)[nH]c3=O)cc(-c3ccc(N4CCNCC4)nc3)cc21 [GSK2816126]
[3]
  GI50: 6.2 µM
[4]
  GI50: > 10 µM

## COc1cc(-c2cn(C)c(=O)c3ccccc23)cc(OC)c1CN(C)C
[5]
  GI50: 4.48 µM
[6]
  GI50: 0.16 µM

## CCn1cc(-c2cccc(C(F)(F)F)c2)c2sc(C(=N)NC3CCS(=O)(=O)CC3)cc2c1=O
HL-60
  GI50: 0.433 µM
[7]
  GI50: 1.25 µM
[8]
  GI50: 2.69 µM
Jurkat
  GI50: 3.64 µM

## COc1cc(-c2cn(C)c(=O)c3cnccc23)cc(OC)c1CN(C)C
[9]
  Kd: 1 µM
[10]
  GI50: > 10 µM
[11]
  GI50: 0.476 µM

## Cc1cc(=O)n(C)c2cc(N3C(=O)CC[C@H](NS(=O)(=O)CC(C)C)[C@H]3c3ccc(Cl)cc3)ccc12
[12]
  GI50: 9.38 µM
HL-60
  GI50: 5.03 µM
Jurkat
  GI50: 10.5 µM
[13]
  GI50: 6.87 µM

Reference: ChEMBL document CHEMBL5712890, “Sensitivity and engineered resistance of myeloid leukemia cells to BRD9 inhibition” (Nat Chem Biol, 2016)
